Calls of active or inactive are those of the source. The rule behind the calls is not given here.
Assays:
MCF7 = assay: Cytotoxicity against human MCF7 cells assessed as reduction in cell number in glucose-free, galactose/glutamine medium after 3 to 5 days; type: functional, cell-based
In short: (§1)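 Cells grown in glucose-free DMEM with galactose (1.8 g/L), L-glutamine (0.584 g/L), pyruvate and 10% FBS, forcing ATP from oxidative phosphorylation. Exposed to a dose range for 1, 3 and 5 days. Cell number read by sulforhodamine B and expressed as % of control. Mean ± SEM, 5 experiments.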

Liver microsome [1] = assay: Induction of mitochondrial function disruption in Wistar Han rat liver mitochondria energized with succinate assessed as State-4 level per mg of protein measured at 1.333 ug/mg of protein (reference value: 33.5 +/- 7.5 nmol/mg protein/min); type: functional
Liver microsome [2] = assay: Induction of mitochondrial function disruption in Wistar Han rat liver mitochondria energized with succinate assessed as respiratory control ratio measured at 0.067 ug/mg of protein (reference value: 4.1 +/- 0.5 no_unit); type: functional
Liver microsome [3] = assay: Induction of mitochondrial function disruption in Wistar Han rat liver mitochondria energized with succinate assessed as State-4 level per mg of protein measured at 0.333 ug/mg of protein (reference value: 33.5 +/- 7.5 nmol/mg protein/min); type: functional
MDA-MB-231 = assay: Cytotoxicity against human MDA-MB-231 cells assessed as reduction in cell number in glucose-free, galactose/glutamine medium after 3 to 5 days; type: functional, cell-based; in short: as §1
Liver microsome [4] = assay: Induction of mitochondrial function disruption in Wistar Han rat liver mitochondria energized with succinate assessed as State-3 level per mg of protein measured at 1.333 ug/mg of protein (reference value: 130.8 +/- 24.1 nmol/mg protein/min); type: functional
Liver microsome [5] = assay: Induction of mitochondrial function disruption in Wistar Han rat liver mitochondria energized with succinate assessed as adenosine diphosphate/O ratio measured at 0.333 ug/mg of protein (reference value: 2.3 +/- 0.2 no_unit); type: functional
Liver microsome [6] = assay: Induction of mitochondrial function disruption in Wistar Han rat liver mitochondria energized with succinate assessed as State-3 level per mg of protein measured at 0.067 ug/mg of protein (reference value: 130.8 +/- 24.1 nmol/mg protein/min); type: functional
Liver microsome [7] = assay: Induction of mitochondrial function disruption in Wistar Han rat liver mitochondria energized with succinate assessed as State-4 level per mg of protein measured at 0.133 ug/mg of protein (reference value: 33.5 +/- 7.5 nmol/mg protein/min); type: functional
Liver microsome [8] = assay: Induction of mitochondrial function disruption in Wistar Han rat liver mitochondria energized with succinate assessed as State-4 level per mg of protein measured at 0.067 ug/mg of protein (reference value: 33.5 +/- 7.5 nmol/mg protein/min); type: functional
Liver microsome [9] = assay: Induction of mitochondrial function disruption in Wistar Han rat liver mitochondria energized with succinate assessed as respiratory control ratio measured at 0.133 ug/mg of protein (reference value: 4.1 +/- 0.5 no_unit); type: functional
Liver microsome [10] = assay: Induction of mitochondrial function disruption in Wistar Han rat liver mitochondria energized with succinate assessed as adenosine diphosphate/O ratio measured at 1.333 ug/mg of protein (reference value: 2.3 +/- 0.2 no_unit); type: functional
Hs-578T [11] = assay: Induction of apoptosis in human Hs578T cells assessed as increase in p53 protein at 1 ug/ml after 24 hrs by Western blot analysis; type: functional, cell-based
In short: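 About 1.0×10^6 attached and floating HS578T cells, treated 24 h at 1 μg/ml, were lysed in HEPES/sucrose buffer with DTT, PMSF and protease inhibitors. Extracts were stored at -80°C, then p53 and cyclophilin D were semi-quantified by Western blot. Six experiments, mean ± SEM.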

Hs-578T [12] = assay: Induction of apoptosis in human Hs578T cells assessed as increase in caspase 9 like activity at 1 ug/ml after 24 hrs; type: functional, cell-based
In short: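 HS578T cells were treated 24 h at 1 μg/ml. Attached and floating cells were lysed in HEPES pH 7.4/CHAPS/DTT buffer. Extract protein was incubated 2 h at 37°C with […] Ac-DEVD-pNA (caspase-3) or Ac-LEHD-pNA (caspase-9). Released p-nitroanilide was read at endpoint against a pNA calibration. Six experiments, mean ± SEM.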

Liver microsome [13] = assay: Induction of mitochondrial permeability transition pore in Wistar Han rat liver mitochondria assessed as mitochondrial swelling by spectrophotometry relative to control
Liver microsome [14] = assay: Induction of mitochondrial function disruption in Wistar Han rat liver mitochondria energized with succinate assessed as State-3 level per mg of protein measured at 0.667 ug/mg of protein (reference value: 130.8 +/- 24.1 nmol/mg protein/min); type: functional
Liver microsome [15] = assay: Induction of mitochondrial function disruption in Wistar Han rat liver mitochondria energized with succinate assessed as State-3 level per mg of protein measured at 0.133 ug/mg of protein (reference value: 130.8 +/- 24.1 nmol/mg protein/min); type: functional
[16] = Induction of mitochondrial permeability transition pore in Wistar Han rat liver mitochondria assessed as mitochondrial swelling by spectrophotometry; type: functional
In short: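 Isolated rat liver mitochondria were energized with succinate plus rotenone and pre-incubated with compound at 0.07–1.33 µg/mg protein. MPT was then triggered by one Ca2+ pulse of 40 nmol/mg protein. Swelling was followed as pseudo-absorbance at 540 nm, and amplitude is basal minus the reading 600 s after Ca2+. Cyclosporin A at 1 µM was the reference, with 6 preparations.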

[17] = Induction of apoptosis in human Hs578Bst cells assessed as distribution of mitochondrial polarization and morphology at 0.25 ug/ml after 6 hrs by confocal microscopy; type: functional, cell-based
In short: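 Cells were seeded on glass coverslips and left to attach for 24 h. They were then exposed to vehicle or 0.25 μg/ml compound for 6 h. For the last 30 min they were loaded with 100 nM TMRM in saline buffer with 15 mM glucose, and the probe was kept present during imaging. Mitochondrial polarization and morphology were imaged by fluorescence microscopy, and the TMRM fluorescence standard deviation was quantified. Four independent preparations, mean ± SEM.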

Liver microsome [18] = assay: Induction of mitochondrial function disruption in Wistar Han rat liver mitochondria energized with succinate assessed as respiratory control ratio measured at 0.667 ug/mg of protein (reference value: 4.1 +/- 0.5 no_unit); type: functional
Liver microsome [19] = assay: Induction of mitochondrial function disruption in Wistar Han rat liver mitochondria energized with succinate assessed as respiratory control ratio measured at 0.333 ug/mg of protein (reference value: 4.1 +/- 0.5 no_unit); type: functional
[20] = Cytotoxicity against human MCF12A cells at 0.125 to 2 ug/ml after 1 to 5 days by sulforhodamine B assay; type: cell-based; details: mcf-12a
In short: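 Non-tumor cells seeded at 2×10^4 cells/ml and treated 24 h after seeding, in high-glucose DMEM with pyruvate, 10% FBS and penicillin-streptomycin, 37°C, 5% CO2. Compound exposure 0.125–2 μg/ml for 1, 3 and 5 days, with vehicle controls. Cells fixed and stained with sulforhodamine B for total cell mass. Data given as % of untreated control at each time point; five independent experiments.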

Hs-578T [21] = assay: Cytotoxicity against human Hs578T cells at 0.125 to 2 ug/ml incubated for 6 hrs folowed by drug wash out and fresh medium addition and measured 5 days after wash out; type: functional, cell-based

SMILES	inhibition (MCF7)	Activity (Liver microsome [1]) [nmol/min]	Ratio (Liver microsome [2])	Activity (Liver microsome [3]) [nmol/min]	Cytotoxicity (active/inactive call) (MDA-MB-231)	Activity (Liver microsome [4]) [nmol/min]	Ratio (Liver microsome [5])	Activity (Liver microsome [6]) [nmol/min]	Activity (Liver microsome [7]) [nmol/min]	Activity (Liver microsome [8]) [nmol/min]	Ratio (Liver microsome [9])	Ratio (Liver microsome [10])	Activity (Hs-578T [11])	Activity (Hs-578T [12])	Activity (Liver microsome [14]) [nmol/min]	Activity (Liver microsome [15]) [nmol/min]	Activity [16]	Activity [17]	Ratio (Liver microsome [18])	Ratio (Liver microsome [19])	other results
C=C(C)[C@@H]1CC[C@]2(COC(=O)C(CC)[n+]3ccc(N(C)C)cc3)CC[C@]3(C)[C@H](CC[C@@H]4[C@@]5(C)CC[C@H](OC(=O)C(CC)[n+]6ccc(N(C)C)cc6)C(C)(C)[C@@H]5CC[C@]43C)[C@@H]12 (stereo partly drawn)	Active	21.5	3	23.2	Active	119	1.6	130	23.7	24.1	3	1.6	Active	Active	125	131	Dose-dependent effect	Active	3.1	3.2	fold change (FC) (Liver microsome [13]): 5
C=C(C)[C@@H]1CC[C@]2(COC(=O)C[N+](C)(C)C(C)C)CC[C@]3(C)[C@H](CC[C@@H]4[C@@]5(C)CC[C@H](OC(=O)C[N+](C)(C)C(C)C)C(C)(C)[C@@H]5CC[C@]43C)[C@@H]12.[Cl-].[Cl-]	Active	28.7	4	27.2	Active	107	2.9	117	28.6	27.5	4	2.9	Active	Active	116	121	Dose-dependent effect	Active	4.3	4.2	Activity [20]: Non-toxic; inhibition (Hs-578T [21]): Active; fold change (FC) (Liver microsome [13]): 5
C=C(C)[C@@H]1CC[C@]2(COC(=O)C[n+]3ccc(N(C)C)cc3)CC[C@]3(C)[C@H](CC[C@@H]4[C@@]5(C)CC[C@H](OC(=O)C[n+]6ccc(N(C)C)cc6)C(C)(C)[C@@H]5CC[C@]43C)[C@@H]12.[Cl-].[Cl-]	Active	34.8	4.1	34.8	Active	131	2.2	132	34.5	24.5	4.1	2.3	Active	–	141	130	Dose-dependent effect	Active	4.4	4.4	Activity [20]: Toxic; inhibition (Hs-578T [21]): Active; fold change (FC) (Liver microsome [13]): 5
C=C(C)[C@@H]1CC[C@]2(COC(=O)CC[n+]3ccc(N(C)C)cc3)CC[C@]3(C)[C@H](CC[C@@H]4[C@@]5(C)CC[C@H](OC(=O)CC[n+]6ccc(N(C)C)cc6)C(C)(C)[C@@H]5CC[C@]43C)[C@@H]12.[Cl-].[Cl-]	Active	25.7	4.3	29.1	Active	112	1.8	127	25.3	29.4	4.1	1.8	Active	Active	116	111	inactive	inactive	4.6	4.1	Activity [20]: Toxic; inhibition (Hs-578T [21]): Active

Reference: ChEMBL document CHEMBL3351723, “New derivatives of lupane triterpenoids disturb breast cancer mitochondria and induce cell death” (Bioorg Med Chem, 2014)
